Source: paper PMC11908206 (bioRxiv, 2025)

Key:
[1] = tested on: Apc^Q1405X small intestinal organoids; assay: RNA-seq and GSEA of ApcQ1405X small intestinal organoids; format: cell-based, mouse; details: 250nM G007-LK or 500nM TDI-012804, 3 days; for transcriptional response (RNA-seq), Tnks1 KO: ApcQ1405X/Tnks1 KO organoids; for transcriptional response (RNA-seq), Tnks1 WT: ApcQ1405X/Tnks1 WT organoids
Outline: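 Organoids plated at one six-well per condition in EN medium (basal Advanced DMEM/F12 with EGF 40 ng/ml and LDN 50 nM). Medium contained DMSO or test compound at 250 nM or 500 nM, then harvested for RNA isolation and sequencing.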

[2] = tested on: ApcQ1405X small intestinal organoids; assay: Organoid viability; format: cell-based, mouse; details: 250nM
Outline: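 Mouse ApcQ1405X small-intestinal organoids plated at high density in Matrigel, two wells per condition, in EN medium (EGF 40 ng/ml, LDN 50 nM) containing DMSO or 250 nM compound. Medium changed every 2 days. Every 4 days, alamarBlue added to one well and fluorescence read; the other well passaged 1:2 into the same condition. Run for 20 days; n = 3, mean with SEM.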

OVCAR4 cells = assay: Colony forming assay, OVCAR4; format: cell-based, human
[3] = tested on: ApcQ1405X small intestinal organoids; assay: Organoid viability; format: cell-based, mouse; details: all Tnks1 genotypes, 6 days
[4] = tested on: AXIN1 in TNKS1^KO DLD1 cells; format: cell-based; details: 24h
PARP2 = PARP2 (Homo sapiens, UniProt Q9UGN5); assay: PARP2 inhibition; format: biochemical; details: Fig. S9
AXIN1 in DLD1 cells = assay: Western blot of endogenous AXIN1 in TNKS1 isogenic DLD1 cells; format: cell-based; details: 500nM or 250nM, 24h
Outline: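 DLD1 TNKS1-edited clones made by Cas9 and TNKS1 sgRNA transduction with drug selection, then single-cell cloning by limiting dilution. For blotting, 700,000 cells/well were allowed to adhere 24h and treated with compound for 24h. Lysis in RIPA buffer on ice for 20 min; 20 µg protein per sample blotted for AXIN1; band intensity quantified.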

H23 cells = assay: Colony forming assay, H23; format: cell-based, human
[5] = tested on: ApcQ1405X/KrasG12D/p53Q97X small intestinal organoids; assay: Organoid viability; format: cell-based, mouse; details: six days
AXIN1 in SW403 cells = assay: Western blot of AXIN1 in SW403 cells; format: cell-based, human; details: SW403 (8p heterozygous), 250nM, 24h
Outline: (§1)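 Cells grown in RPMI-1640 with 10% FBS; 700,000 per well seeded and allowed to adhere 24h. Exposed to 250 nM compound for 24h, then lysed in RIPA buffer on ice for 20 min and cleared at 15,000 rpm for 10 min. 20 µg protein per lane probed for AXIN1; band intensity quantified.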

PARP1 = PARP1 (Homo sapiens, UniProt P09874); assay: PARP1 inhibition; format: biochemical; details: Fig. S9
AXIN1 in H23 cells = assay: Western blot of AXIN1 in H23 cells; format: cell-based, human; details: 8p diploid H23, 250nM, 24h
Outline: as §1

[6] = tested on: TNKS2^WT, TNKS2^L1136Y and TNKS1 SAM-PARP domains; assay: In vitro PARylation assay with purified SAM-PARP domains; format: biochemical
[7] = tested on: TOPFlash reporter in DLD1 cells; assay: TOPFlash WNT transcriptional reporter in TNKS1 isogenic DLD1 cells; format: cell-based; details: Homo sapiens, DLD-1, read-out: TOP-Flash reporter EC50
[8] = tested on: ApcQ1405X/KrasG13D/p53Q97X small intestinal organoids; assay: Organoid viability; format: cell-based, mouse; details: six days
PARP3 = target: T1, PARP3 (Homo sapiens, UniProt Q9Y6F1); assay: PARP3 inhibition; format: biochemical; details: Fig. S9
T1 sequence (Q9Y6F1 1-533): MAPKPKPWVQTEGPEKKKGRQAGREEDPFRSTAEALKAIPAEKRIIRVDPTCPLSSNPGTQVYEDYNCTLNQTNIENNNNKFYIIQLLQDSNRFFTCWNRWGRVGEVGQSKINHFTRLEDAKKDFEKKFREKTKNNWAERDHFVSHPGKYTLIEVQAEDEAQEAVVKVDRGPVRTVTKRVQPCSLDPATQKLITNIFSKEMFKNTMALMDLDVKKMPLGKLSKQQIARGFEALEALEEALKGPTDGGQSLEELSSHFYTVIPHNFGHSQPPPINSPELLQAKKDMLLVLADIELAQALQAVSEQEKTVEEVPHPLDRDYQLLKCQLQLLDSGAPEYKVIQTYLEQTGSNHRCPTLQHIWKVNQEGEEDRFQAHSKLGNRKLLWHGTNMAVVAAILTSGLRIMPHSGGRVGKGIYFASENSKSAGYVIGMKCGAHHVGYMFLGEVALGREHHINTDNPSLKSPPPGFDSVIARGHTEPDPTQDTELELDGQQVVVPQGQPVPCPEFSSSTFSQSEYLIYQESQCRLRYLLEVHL

Sequence of PARP2 (Q9UGN5 whole entry, species assumed): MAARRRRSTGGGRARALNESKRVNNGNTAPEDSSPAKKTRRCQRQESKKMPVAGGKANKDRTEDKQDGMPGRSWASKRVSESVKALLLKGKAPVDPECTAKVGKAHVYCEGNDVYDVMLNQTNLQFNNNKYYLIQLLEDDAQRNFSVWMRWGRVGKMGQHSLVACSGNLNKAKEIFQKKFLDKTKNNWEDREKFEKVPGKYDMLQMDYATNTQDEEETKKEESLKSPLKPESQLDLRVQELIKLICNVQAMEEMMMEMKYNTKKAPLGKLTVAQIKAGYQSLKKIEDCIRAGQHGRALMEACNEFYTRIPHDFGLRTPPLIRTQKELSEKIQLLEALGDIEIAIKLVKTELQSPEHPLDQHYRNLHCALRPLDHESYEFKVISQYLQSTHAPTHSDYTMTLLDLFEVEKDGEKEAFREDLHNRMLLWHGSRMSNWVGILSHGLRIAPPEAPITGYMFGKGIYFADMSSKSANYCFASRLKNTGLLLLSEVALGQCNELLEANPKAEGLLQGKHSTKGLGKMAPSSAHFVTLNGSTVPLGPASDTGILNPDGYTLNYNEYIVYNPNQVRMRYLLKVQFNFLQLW
Sequence of PARP1 (P09874 whole entry, species assumed): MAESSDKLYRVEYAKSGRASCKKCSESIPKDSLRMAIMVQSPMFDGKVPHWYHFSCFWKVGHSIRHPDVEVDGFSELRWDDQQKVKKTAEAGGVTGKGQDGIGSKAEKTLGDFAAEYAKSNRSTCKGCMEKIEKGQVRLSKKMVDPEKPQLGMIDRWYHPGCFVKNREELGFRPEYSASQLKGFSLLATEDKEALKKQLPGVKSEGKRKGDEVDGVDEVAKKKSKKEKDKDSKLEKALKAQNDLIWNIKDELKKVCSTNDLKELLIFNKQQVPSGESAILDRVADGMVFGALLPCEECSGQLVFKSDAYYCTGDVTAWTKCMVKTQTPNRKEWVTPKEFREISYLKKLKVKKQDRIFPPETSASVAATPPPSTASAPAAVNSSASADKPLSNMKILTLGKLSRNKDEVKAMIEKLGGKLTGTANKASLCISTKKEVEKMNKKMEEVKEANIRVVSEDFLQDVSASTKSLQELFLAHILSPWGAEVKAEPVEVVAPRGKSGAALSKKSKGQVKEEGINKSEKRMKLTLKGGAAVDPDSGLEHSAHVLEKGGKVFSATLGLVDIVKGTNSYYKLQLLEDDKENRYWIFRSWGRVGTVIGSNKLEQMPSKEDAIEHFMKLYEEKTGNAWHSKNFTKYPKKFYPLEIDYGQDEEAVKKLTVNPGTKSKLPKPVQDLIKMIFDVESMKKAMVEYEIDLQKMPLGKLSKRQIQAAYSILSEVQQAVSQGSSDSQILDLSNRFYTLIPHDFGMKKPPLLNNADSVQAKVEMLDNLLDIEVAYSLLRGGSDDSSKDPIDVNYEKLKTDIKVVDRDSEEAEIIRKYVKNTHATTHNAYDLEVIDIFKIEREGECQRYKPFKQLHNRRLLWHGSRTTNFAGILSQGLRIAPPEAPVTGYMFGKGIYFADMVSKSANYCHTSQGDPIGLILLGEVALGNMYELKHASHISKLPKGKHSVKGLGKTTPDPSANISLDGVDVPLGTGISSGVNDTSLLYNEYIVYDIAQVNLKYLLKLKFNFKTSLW

CS(=O)(=O)c1ccc(-c2nnc(/C=C/c3nnc(-c4ccc(C#N)cc4)o3)n2-c2ccccc2Cl)nc1 [G007-LK, reference compound]
transcriptional response (RNA-seq), Tnks1 KO [1]: broad transcriptional changes
transcriptional response (RNA-seq), Tnks1 WT [1]: broad transcriptional changes
organoid growth over 20 days ([2]; ApcQ1405X organoids): robust suppression of organoid growth
colony formation, OVCAR4 (OVCAR4 cells; OVCAR4, 250nM, with or without Palbociclib): sensitive
organoid proliferation (organoid area and AlamarBlue) [3]: robust suppression of proliferation across all Tnks1 genotypes

COc1cc(-c2ccccc2)ncc1C(=O)Nc1ccc2c(=O)[nH]c(-c3ccc(C(C)(C)O)cc3)nc2c1 [TDI-012804, COC1=C(C=NC(=C1)C1=CC=CC=C1)C(=O)NC1=CC=C2C(=O)NC(=NC2=C1)C1=CC=C(C=C1)C(C)(C)O]
AXIN1 protein (western blot), TNKS1 KO ([4]; TNKS1 KO DLD1, 250nM): increased AXIN1 protein
AXIN1 protein (western blot), TNKS1 KO/TNKS2 WT ([4]; TNKS1 KO DLD1 expressing TNKS2 WT cDNA, 250nM): increased AXIN1 protein
transcriptional response (RNA-seq), Tnks1 KO [1]: near-identical overall transcriptional response to G007-LK treated cultures
transcriptional response (RNA-seq), Tnks1 WT [1]: no significant gene expression changes
inhibition of PARP2 (PARP2): no inhibition
endogenous AXIN1 protein (western blot), TNKS1 HET (AXIN1 in DLD1 cells; DLD1 TNKS1 HET): marked stabilization
endogenous AXIN1 protein (western blot), TNKS1 KO (AXIN1 in DLD1 cells; DLD1 TNKS1 KO): marked stabilization
endogenous AXIN1 protein (western blot), TNKS1 diploid (AXIN1 in DLD1 cells; DLD1 TNKS1 diploid controls): minimal increase
colony formation, H23 (H23 cells; 8p diploid H23, 250nM): nor suppress colony formation
colony formation, H23 with suppression of TNKS1 (H23 cells; H23 shTNKS1, 250nM, further enhanced with Palbociclib): significant sensitization
organoid proliferation over 20 days, Tnks1 HET ([2]; ApcQ1405X Tnks1 HET organoids): significant reduction in proliferation
organoid proliferation over 20 days, Tnks1 KO ([2]; ApcQ1405X Tnks1 KO organoids): significant reduction in proliferation
toxicity to Tnks1 KO compared to Tnks1 WT AKP-G12D organoids [5]: selectively toxic
AXIN1 protein (western blot), SW403 (AXIN1 in SW403 cells): induced AXIN1 stabilization to similar levels as the pan-TNKS inhibitor G007-LK
inhibition of PARP1 (PARP1): no inhibition
AXIN1 protein (western blot), H23 (AXIN1 in H23 cells): did not induce AXIN1 stabilization
effect of L1136Y mutation on potency against TNKS2 [6]: significantly reduced the potency
EC50 [7]: < 100 nM
colony formation, OVCAR4 TNKS1-depleted (OVCAR4 cells; OVCAR4 shTNKS1, 250nM): significantly reduced
toxicity to Tnks1 KO compared to Tnks1 WT AKP-G13D organoids [8]: selectively toxic
inhibition of PARP3 (PARP3): no inhibition
